This is an account of results in ChEMBL document CHEMBL4028915, “The Design and Development of a Potent and Selective Novel Diprolyl Derivative That Binds to the N-Domain of Angiotensin-I Converting Enzyme” (J Med Chem, 2018).

Structures are written as SMILES.

Assay [1] in a line: Inhibition of human ACE Ndom389 mutant preincubated for 30 mins followed by Z-FHL substrate addition measured after 15 mins by fluorimetric method. The essentials:
(§1)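 Enzyme diluted from frozen stock to 10 nM (Ndom389, line 1) or 5 nM (tACE Δ36NJ, line 2) in 100 mM potassium phosphate pH 8.3, 300 mM NaCl, 10 μM ZnSO4, 1 mg/ml albumin. Compounds (10-fold series 100 μM–1 nM, then 9-point two-fold series) preincubated with enzyme 1:1, 30 min, room temperature. 1 mM Z-FHL added, 40 °C, 15 min. OPA/NaOH derivatisation, HCl quench. Fluorescence ex 360/em 485 nm, triplicate wells. IC50 from activity curves, converted to Ki.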

Assay [2] can be described thus: Inhibition of human testis ACE delta36NJ mutant preincubated for 30 mins followed by Z-FHL substrate addition measured after 15 mins by fluorimetric method. A digest of the protocol:
as §1

Assay [3] is filed under the species Homo sapiens. Kind of assay: Selectivity ratio of Ki for human testis ACE delta36NJ mutant to Ki for human ACE Ndom389 mutant. A digest of the protocol: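 Ki for each domain calculated from IC50 values obtained by Z-FHL hydrolysis assay (Ndom389 10 nM, tACE Δ36NJ 5 nM; 30 min room temperature preincubation, 15 min at 40 °C, OPA fluorescence ex 360/em 485 nm, triplicate). Ratio of C-domain Ki to N-domain Ki.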

What is called Ki is a dissociation constant, usually derived from enzyme kinetics or from competition with a known ligand. Lower therefore signals higher affinity. As for `C[C@H](N[C@H](C(=O)O)[C@@H]1CCCN1C(=O)CN)C(=O)N1CCC[C@H]1C(=O)O`, the Ki in assay [1] stood at 0.279 µM; in assay [2], 0.0444 µM. In addition, the Ratio Ki in assay [3] was 0.16.

`C[C@H](N[C@H](C(=O)O)[C@@H]1CCCN1C(=O)[C@@H](N)CCC(=O)O)C(=O)N1CCC[C@H]1C(=O)O`: the inhibition constant Ki worked out at 0.00963 µM in assay [1] and 0.0174 µM in assay [2]. Moreover, in assay [3], the Ratio Ki turned out to be 1.81.

In the case of `C[C@H](N[C@H](C(=O)O)[C@@H]1CCCN1C(=O)c1ccc(N)cc1)C(=O)N1CCC[C@H]1C(=O)O`, the results for the Ki in assay [1] and in assay [2] were 0.00337 µM and 0.00022 µM, respectively. In assay [3], the Ratio Ki turned out to be 0.07.

In the case of `C[C@H](N[C@H](C(=O)O)[C@@H]1CCCN1C(=O)c1ccc(C(=O)O)cc1)C(=O)N1CCC[C@H]1C(=O)O`, the Ki in assay [1] is 0.0169 µM; in assay [2], 0.00229 µM. For the same compound, the Ratio Ki in assay [3] came to 0.14.

On to `C[C@H](N[C@H](C(=O)O)[C@@H]1CCCN1C(=O)[C@@H](N)Cc1ccccc1)C(=O)N1CCC[C@H]1C(=O)O`, for which the Ki in assay [1] turned out to be 0.0703 µM; in assay [2], 0.168 µM. Moreover, the Ratio Ki in assay [3] was found to be 2.39.

With `C[C@H](N[C@H](C(=O)O)[C@@H]1CCCN1C(=O)[C@@H](N)CC(=O)O)C(=O)N1CCC[C@H]1C(=O)O`, the Ki amounted to 0.0115 µM in assay [1] and 0.961 µM in assay [2]. The Ratio Ki in assay [3] came to 83.9.

Regarding `C[C@H](N[C@H](C(=O)O)[C@@H]1CCCN1C(=O)c1ccccc1)C(=O)N1CCC[C@H]1C(=O)O`, the Ki in assay [1] was 0.00445 µM; in assay [2] it was 0.00031 µM. The Ratio Ki in assay [3] is 0.07.
